# Assay outcomes from PubChem BioAssay.
# Most compounds without a hit are left out; they make up all but 2% or so of the library.
# Exocytosis inh: LAMP-1 surface exposure blockers, TALL-104 cells – cell-based, flow cytometry, MLPCN library, primary screen; TALL-104 LAMP-1 surface exposure; cells stimulated with thapsigargin and PMA; inhibition, % at 10 µM; actives 0.66% (n = 360,000); AID 651702, 2012;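 active = inhibition above about 55%, limit read from the data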
# MT1-MMP act inh: blockers of MT1-MMP proenzyme processing, primary screen, HT1080 RFP-PRO-GFP cells, GFP/RFP fluorescence; GFP/RFP ratio fluorescence, overnight; percent of plate control window, DMSO zero; GFP/RFP ratio change, % at 20 µM; Matrix metalloproteinase-14 (Homo sapiens), P50281; actives 0.061% (n = 360,000);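 active = GFP/RFP ratio change of at least 30% with cell ATP level not reduced by more than half and red fluorescence within 50% of control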
#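 Assay system – RFP-PRO-GFP reporter HT1080 cells · Compound dosing – single dose of 20 µM compound, 1% DMSO final · Incubation – overnight compound exposure at 37 °C · Measure – GFP/RFP fluorescence ratio · Benchmarks – DMSO wells and RFP-L50D-GFP cells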
# ABCB6 inh MLPCN: ABCB6 transporter inhibitors, primary screen, K562-ABCB6 cells, flow cytometry, MLPCN library; ATP-binding cassette sub-family B member 6 (Homo sapiens), Q9NP58; K562-ABCB6 porphyrin accumulation, 1 h; hits give low values; fluorescence ratio to DMSO, % at 10 µM; actives 0.19% (n = 360,000);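 active = fluorescence ratio to DMSO below 75%, the collection mean minus 3 SD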;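 also: signal is porphyrin accumulated inside mitochondria; lower ratio means ABCB6 inhibition with less porphyrin fluorescence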
# FGF22 binding: binders of human FGF22 protein, primary screen, FGF22 synaptogenesis inhibitor project, biophysical, thermal shift, single point. recombinant FGF22 thermal shift, SYPRO orange fluorescence; percent of sucrose octasulfate shift, DMSO zero. activity (Tm shift, normalised), % at 9.99 µM. AID 651658, 2012. actives 1.5% (n = 340,000). Fibroblast growth factor 22 (Homo sapiens), Q9HCT0;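 active = mean Tm shift, scaled 0 neutral to 100 positive control, at about 1.3% or above, every replicate too, limit read from the data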
# VLA-4 inh: inhibition in human VLA-4 binding assay, primary screen, VLA-4 allosteric modulator project, MLPCN library, flow cytometry, VLA-4 expressing cells | AID 2557, 2010 | ligand binding flow cytometry | actives 0.2% (n = 330,000) | Integrin alpha-4 (Homo sapiens), P13612 | inhibition, % (about 7 µM as worked out from the volumes in the protocol); in the data active = inhibition above about 50%
# Target sequence (P13612 whole entry, looked up): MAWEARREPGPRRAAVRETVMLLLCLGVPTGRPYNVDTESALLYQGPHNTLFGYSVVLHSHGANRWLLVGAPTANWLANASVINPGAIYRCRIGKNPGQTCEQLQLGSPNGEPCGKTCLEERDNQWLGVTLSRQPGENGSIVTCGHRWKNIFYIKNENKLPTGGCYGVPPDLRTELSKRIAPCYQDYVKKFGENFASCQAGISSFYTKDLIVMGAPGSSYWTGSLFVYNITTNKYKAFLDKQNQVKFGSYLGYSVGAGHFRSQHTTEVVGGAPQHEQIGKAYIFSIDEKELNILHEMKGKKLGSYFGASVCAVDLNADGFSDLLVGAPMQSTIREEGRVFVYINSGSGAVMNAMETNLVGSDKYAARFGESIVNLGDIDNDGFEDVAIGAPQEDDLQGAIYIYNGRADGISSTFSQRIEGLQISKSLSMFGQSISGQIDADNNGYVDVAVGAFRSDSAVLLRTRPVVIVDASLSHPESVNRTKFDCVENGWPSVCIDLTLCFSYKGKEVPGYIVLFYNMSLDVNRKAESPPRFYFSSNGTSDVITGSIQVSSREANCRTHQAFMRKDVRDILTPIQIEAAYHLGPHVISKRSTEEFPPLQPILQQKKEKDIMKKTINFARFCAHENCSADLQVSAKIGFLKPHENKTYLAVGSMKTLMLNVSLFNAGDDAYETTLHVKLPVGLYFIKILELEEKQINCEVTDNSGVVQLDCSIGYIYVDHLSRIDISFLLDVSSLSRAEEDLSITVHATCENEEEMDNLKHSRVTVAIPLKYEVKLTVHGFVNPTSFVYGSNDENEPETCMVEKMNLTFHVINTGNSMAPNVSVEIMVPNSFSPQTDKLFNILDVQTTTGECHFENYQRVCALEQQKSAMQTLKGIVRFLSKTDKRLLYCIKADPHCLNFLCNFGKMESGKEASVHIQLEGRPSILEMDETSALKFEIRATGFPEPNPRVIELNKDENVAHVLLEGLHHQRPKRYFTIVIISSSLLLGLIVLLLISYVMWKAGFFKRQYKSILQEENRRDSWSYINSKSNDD
# DAGLB inhibitor: DAGLB lipase inhibitors, primary screen, biochemical, fluorescence, HTS; HEK293T DAGLB membrane lysate, EnzChek fluorogenic substrate; actives 0.059% (n = 340,000); inhibition, % at 5.17 µM; in the data active = inhibition above about 34%
# Granule exo CP1: inhibitors of lytic granule exocytosis, confirmation, TALL-104 cells, flow cytometry, Cherry Pick01. inhibition, % at 10 µM. LAMP-1 externalization; stimulated with PMA plus thapsigargin. AID 651954, 2012. shares compounds with Exocytosis inh. actives 11% (n = 1,500); in the data active = inhibition above about 60%
# Hits are given with their value; n = inactive; x = no result shown; ! = a repeat was not active.
SMILES,Exocytosis inh,MT1-MMP act inh,ABCB6 inh MLPCN,FGF22 binding,VLA-4 inh,DAGLB inhibitor,Granule exo CP1
C[C@@H]1CN([C@H](C)CO)C(=O)c2cccc(NC(=O)C3CCCCC3)c2O[C@H]1CN(C)C(=O)Nc1ccc(C(F)(F)F)cc1,x,x,x,n,x,x,x
O=S(=O)(Nc1ccccc1O)c1ccc(Cl)nc1,n,n,n,n,n,n,x
Cc1ccc(S(=O)(=O)Nc2ccc3c(c2)C(=O)N([C@@H](C)CO)C[C@@H](C)[C@@H](CN(C)Cc2ccccc2)O3)cc1,x,x,x,n,x,x,x
O=C(C[C@H]1CC[C@@H]2[C@H](COC[C@H](O)CN2S(=O)(=O)c2cccc(F)c2)O1)Nc1ccc(-c2ccccc2)cc1,x,x,x,n,x,x,x
O=S(=O)(NCc1ccccc1)NCc1ccccc1F,n,n,n,n,n,n,x
Cc1ccc(-c2csc(N=C(N)N)n2)cc1,n,n,n,n,n,n,x
Cc1ccc(S(=O)(=O)NCC[C@H]2CC[C@H](NC(=O)Nc3cccc(F)c3)[C@H](CO)O2)cc1,x,x,x,n,x,x,x
Cc1ccc(N2CC(C(=O)Nc3c(C)n(C)n(-c4ccccc4)c3=O)CC2=O)cc1 (stereo not given),n,n,n,n,n,n,x
CCOC(=O)C1(CCOc2ccccc2)CCN(Cc2ccc(OC)c(COC)c2)CC1,73.6,n,n,n,n,n,n
C[C@@H]1CN([C@@H](C)CO)C(=O)c2cc(NC(=O)c3ccncc3)ccc2O[C@H]1CN(C)C(=O)Nc1ccc(C(F)(F)F)cc1,x,x,x,n,x,x,x
COc1cc(/C=C2\SC(=S)N(CCC(=O)Nc3ccccc3)C2=O)cc(OC)c1OC,n,n,n,n,n,n,x
O=C(Cn1sc2ccccc2c1=O)NC12CC3CC(CC(C3)C1)C2,103.9,n,n,x,n,n,99.6
Cc1ccc(NC(=O)CSc2nnc3ccccn23)cc1S(=O)(=O)N1CCOCC1,81.2,n,n,n,n,n,n
O=C(NC1CCCC1)C1C(c2ccc(C(F)(F)F)cc2)=Nc2ccccc2N1C(=O)c1cc2ccccc2[nH]1 (stereo not given),69.8,n,x,n,x,x,n
COc1ccc(S(=O)(=O)Nc2ccc3c(c2)C(=O)N([C@H](C)CO)C[C@@H](C)[C@H](CN(C)S(=O)(=O)c2cccs2)OCCCC[C@@H](C)O3)cc1,x,x,x,n,x,x,x
Cc1ccccc1NC(=O)c1nc(S(C)(=O)=O)ncc1Cl,79.4,n,n,n,n,n,n
C[C@@H]1CN([C@@H](C)CO)C(=O)Cc2cc(NC(=O)C3CC3)ccc2O[C@H]1CN(C)S(=O)(=O)c1cn(C)cn1,x,x,x,n,x,x,x
COc1ccc2c3c([nH]c2c1)[C@@H](CO)N(Cc1ccccc1)CC31CN(C(=O)c2cccnc2)C1,x,x,x,n,x,x,x
O=c1c2c3c(sc2nc(N2CCNCC2)n1CCc1ccccc1)CCCCC3,59.6,n,n,n,n,n,n
C[C@@H]1CN([C@@H](C)CO)C(=O)c2cc(NS(=O)(=O)c3cn(C)cn3)ccc2O[C@@H]1CN(C)Cc1ccc2c(c1)OCO2,x,x,x,n,x,x,x
CC(NC(=O)CCC(=O)c1ccc(F)cc1)C1CC2CCC1C2 (stereo not given),103.7,n,n,x,n,n,n
OCCC1CN(CCCc2ccccc2)CCN1CCc1ccccc1 (stereo not given),61.2,n,n,n,n,n,n
C[C@@H]1CN([C@@H](C)CO)C(=O)c2cc(NC(=O)c3ccncc3)ccc2O[C@@H](C)CCCCO[C@@H]1CN(C)C(=O)Nc1cccc2ccccc12,x,x,x,n,x,x,x
NC(=O)NCC#Cc1ccc2c(c1)[C@]1(C(=O)N2)[C@H](c2ccc(O)cc2)N2[C@H](c3ccccc3)[C@H](c3ccccc3)OC(=O)[C@H]2[C@@H]1C(N)=O,x,x,x,n,x,x,x
CCN(Cc1ccccc1)S(=O)(=O)c1ccc(C(=O)N(CCCN(C)C)c2nc3c(C)c(C)ccc3s2)cc1,60,n,n,n,n,n,n
SMILES,Exocytosis inh,MT1-MMP act inh,ABCB6 inh MLPCN,FGF22 binding,VLA-4 inh,DAGLB inhibitor,Granule exo CP1
COc1ccc(N/C=C/C(=O)c2cc(OC)c(OC)c(OC)c2)cc1,57,n,n,n,n,n,n
CN(CC(=O)NCCCc1ccccc1)Cc1ccc(Br)cc1,n,n,n,n,n,n,x
C[C@H](CO)N1C[C@H](C)[C@@H](CN(C)CC2CC2)Oc2ccc(NC(=O)CCCN(C)C)cc2C1=O,x,x,x,n,x,x,x
COc1cc(CNCCc2ccccc2)cc(Cl)c1OCc1ccccc1,98.8,n,n,n,n,n,n
O=C(C[C@@H]1CC[C@H](NC(=O)Nc2cc(F)ccc2F)[C@H](CO)O1)NCCCN1CCOCC1,x,x,x,n,x,x,x
CCC1CCCCN1CCCNC(=O)c1ccc2c(c1)N(Cc1ccc(F)cc1)C(=O)c1ccccc1S2=O (stereo not given),61.1,n,n,n,n,n,n
Cc1ccc(C)c(N(CC(=O)NC2CCCC2)C(=O)CCC(=O)Nc2nccs2)c1,78.1,n,n,n,n,n,n
CN(C(=O)c1cc(COc2ccc(F)cc2Cl)on1)C1CCCc2ccccc21 (stereo not given),57.4,n,n,n,n,n,n
O=C(O)c1ccc(/C=N/n2cc(-c3ccccc3)[nH]c2=S)cc1,n,n,n,n,n,n,x
Cc1cc(NC(=O)Cn2c(=O)oc3ccc(Cl)cc32)no1,n,n,n,n,n,n,x
Cc1cc(C)n2nc(C(=O)OCC(=O)c3cc(C)n(C)c3C)nc2n1,n,n,n,x,n,n,x
COc1cc(/C=C/C(=O)OCC(=O)NC(=O)NC(C)(C)C)ccc1O,n,n,n,n,n,n,x
COc1ccc(N(CC(=O)NCc2ccccc2OC)S(=O)(=O)c2ccccc2)cc1,75,n,n,n,n,n,n
O=C1NC(c2ccccc2)=C(c2ccccc2)C1=O,n,n,n,n,n,n,x
CCCCn1c(=N)n(CC(=O)c2ccc(Br)s2)c2ccccc21,82.5,n,n,n,n,n,95.8
O=C(C[C@@H]1CC[C@@H]2[C@H](COC[C@H](O)CN2S(=O)(=O)c2ccc(Cl)cc2)O1)NCC1CCCCC1,x,x,x,n,x,x,x
O=C(c1ccccn1)N1CC2(C1)[C@@H](c1ccccc1)[C@@H](CO)N2C(=O)CC1CC1,x,x,x,n,x,x,x
COc1cc(/C=C/C=C2/CC/C(=C/C=C/c3ccc(O)c(OC)c3)C2=O)ccc1O,n,n,n,n,x,n,x
CNC[C@H]1Oc2ccc(NC(=O)NC(C)C)cc2C(=O)N([C@@H](C)CO)C[C@@H]1C,x,x,x,n,x,x,x
Cc1ccc(C(C)C)c(OCCNCCc2ccccc2)c1,64.3,n,n,n,n,n,n
